Experimental data taken from ChEMBL document CHEMBL4311965, “Antimicrobial activity of amphipathic α,α-disubstituted β-amino amide derivatives against ESBL - CARBA producing multi-resistant bacteria; effect of halogenation, lipophilicity and cationic character” (Eur J Med Chem, 2019).
In brackets after ≈: the same amount, converted by molar mass.

Columns and labels:
[1] = test system: Corynebacterium glutamicum; assay: Antibacterial activity against Corynebacterium glutamicum ATCC 13032 cultured in MHB medium assessed as no bacterial growth incubated at 20 degC for 24 hrs by microdilution susceptibility test; type: functional; conditions: ATCC 13032, 24 h
Procedure, shortened: (§1)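 Broth microdilution per CLSI M07-A9 with modifications. Inoculum about 2.5–3 x 10⁴ cells/mL in Mueller-Hinton broth, mixed 1:1 with test derivative. DMSO stocks diluted in double-distilled water, final DMSO <1%. Incubation 24 h at 37 °C (20 °C for C. glutamicum). Growth and sterility controls included; oxytetracycline reference.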

[2] = Aqueous solubility of the compound in DMSO; type: physicochemical
Erythrocyte = assay: Hemolytic activity against human RBC incubated for 1 hr; type: cell-based
Procedure, shortened: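 Heparinized human blood washed three times in warm PBS and set to 10% hct. Erythrocytes at 1% v/v final, with compound in PBS (DMSO <1%), shaken 1 h at 37 °C and then centrifuged. Supernatant absorbance read at 405 and 545 nm after PBS background subtraction. Haemolysis taken relative to 1% Triton X-100. Three independent replicates, EC50 averaged.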

[3] = Selectivity index, ratio of EC50 for hemolytic activity against human RBC to MIC for antibacterial activity against Escherichia coli ATCC 25922; type: toxicity; conditions: human red blood cells (RBC)
Procedure, shortened: (§2)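 Selectivity index is the RBC haemolysis EC50 divided by the MIC against the E. coli or S. aureus reference strain.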

Pseudomonas aeruginosa = assay: Antibacterial activity against Pseudomonas aeruginosa PA01 DSM 19880 (ATCC 15692) cultured in MHB medium assessed as no bacterial growth incubated at 37 degC for 24 hrs by microdilution susceptibility test; type: functional; conditions: PAO1 DSM 19880 (ATCC 15692); procedure, shortened: as §1
Staphylococcus aureus = assay: Antibacterial activity against Staphylococcus aureus ATCC 9144 cultured in MHB medium assessed as no bacterial growth incubated at 37 degC for 24 hrs by microdilution susceptibility test; type: functional; conditions: ATCC 9144, 24 h; procedure, shortened: as §1
Escherichia coli = assay: Antibacterial activity against Escherichia coli ATCC 25922 cultured in MHB medium assessed as no bacterial growth incubated at 37 degC for 24 hrs by microdilution susceptibility test; type: functional; conditions: ATCC 25922, 24 h; procedure, shortened: as §1
HepG2 = assay: Cytotoxicity against human HepG2 cells assessed as reduction in cell viability incubated for 4 hrs by CellTiter 96 Aqueous One Solution Reagent based assay; conditions: HepG2, 4 h
Procedure, shortened: (§3)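 HepG2 and MRC-5 cells seeded at 35 000 and 15 000 cells/well respectively, then held overnight at 37 °C, 5% CO₂. Compounds in serum-free MEM Earle's applied for 4 h. MTS reagent (CellTiter 96 AQueous One) added for a further 1 h, absorbance read at 485 nm. Survival expressed relative to medium (negative) and Triton X-100 (positive) controls.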

[4] = Selectivity index, ratio of EC50 for hemolytic activity against human RBC to MIC for antibacterial activity against Staphylococcus aureus ATCC 9144; type: toxicity; conditions: human red blood cells (RBC); procedure, shortened: as §2
MRC5 = assay: Cytotoxicity against human MRC5 cells assessed as reduction in cell viability incubated for 4 hrs by CellTiter 96 Aqueous One Solution Reagent based assay; conditions: MRC5, 4 h; procedure, shortened: as §3

MIC [1]	solubility [2]	MIC (Pseudomonas aeruginosa)	MIC (Staphylococcus aureus)	MIC (Escherichia coli)	SMILES	EC50 (Erythrocyte)	selectivity ratio [3]	EC50 (HepG2)	selectivity ratio [4]	EC50 (MRC5)
16 µg/mL (≈ 46.6 µM)	Soluble	> 64 µg/mL	> 64 µg/mL	64 µg/mL (≈ 186 µM)	N#CC(Cc1ccccc1F)(Cc1ccccc1F)C(=O)NCCN	190 µg/mL (≈ 553 µM)	3	> 64 µg/mL		
8 µg/mL (≈ 18 µM)	Soluble	32 µg/mL (≈ 72.2 µM)	16 µg/mL (≈ 36.1 µM)	16 µg/mL (≈ 36.1 µM)	N#CC(Cc1ccccc1C(F)(F)F)(Cc1ccccc1C(F)(F)F)C(=O)NCCN	89 µg/mL (≈ 201 µM)	6	24 µg/mL (≈ 54.1 µM)	6	27 µg/mL (≈ 60.9 µM)
> 64 µg/mL	Soluble	> 64 µg/mL	> 64 µg/mL	> 64 µg/mL	N#CC(Cc1c(F)cccc1F)(Cc1c(F)cccc1F)C(=O)NCCN			> 64 µg/mL		
2 µg/mL (≈ 4.51 µM)	Soluble	32 µg/mL (≈ 72.2 µM)	4 µg/mL (≈ 9.02 µM)	4 µg/mL (≈ 9.02 µM)	N#CC(Cc1ccc(F)c2ccccc12)(Cc1ccc(F)c2ccccc12)C(=O)NCCN	> 500 µg/mL		12 µg/mL (≈ 27.1 µM)		4 µg/mL (≈ 9.02 µM)
32 µg/mL (≈ 68.8 µM)	Soluble	> 64 µg/mL	16 µg/mL (≈ 34.4 µM)	32 µg/mL (≈ 68.8 µM)	N#CC(Cc1ccccc1Br)(Cc1ccccc1Br)C(=O)NCCN	211 µg/mL (≈ 454 µM)	7	26 µg/mL (≈ 55.9 µM)	13	32 µg/mL (≈ 68.8 µM)
> 64 µg/mL	Soluble	> 64 µg/mL	> 64 µg/mL	> 64 µg/mL	NCCNC(=O)C(CN)(Cc1ccccc1F)Cc1ccccc1F			> 64 µg/mL		
8 µg/mL (≈ 17 µM)	Soluble	64 µg/mL (≈ 136 µM)	64 µg/mL (≈ 136 µM)	64 µg/mL (≈ 136 µM)	NCCNC(=O)C(CN)(Cc1ccccc1Br)Cc1ccccc1Br	271 µg/mL (≈ 578 µM)	4	48 µg/mL (≈ 102 µM)	4	56 µg/mL (≈ 119 µM)

Further lines, the compound ahead of its results:

SMILES	MIC [1]	solubility [2]	MIC (Pseudomonas aeruginosa)	MIC (Staphylococcus aureus)	MIC (Escherichia coli)	EC50 (Erythrocyte)	selectivity ratio [3]	EC50 (HepG2)	selectivity ratio [4]	EC50 (MRC5)
N#CC(Cc1cc(F)cc(F)c1)(Cc1cc(F)cc(F)c1)C(=O)NCCN	32 µg/mL (≈ 84.4 µM)	Soluble	> 64 µg/mL	> 64 µg/mL	> 64 µg/mL	208 µg/mL (≈ 548 µM)		> 64 µg/mL		
NCCNC(=O)C(CN)(Cc1cc(F)cc(F)c1)Cc1cc(F)cc(F)c1	64 µg/mL (≈ 167 µM)	Soluble	> 64 µg/mL	> 64 µg/mL	> 64 µg/mL	228 µg/mL (≈ 595 µM)		> 64 µg/mL		
N#CC(Cc1ccc(C(F)(F)F)cc1)(Cc1ccc(C(F)(F)F)cc1)C(=O)NCCN	8 µg/mL (≈ 18 µM)	Soluble	64 µg/mL (≈ 144 µM)	32 µg/mL (≈ 72.2 µM)	16 µg/mL (≈ 36.1 µM)	178 µg/mL (≈ 401 µM)	11	23 µg/mL (≈ 51.9 µM)	6	18 µg/mL (≈ 40.6 µM)
NCCNC(=O)C(CN)(Cc1c(F)cccc1F)Cc1c(F)cccc1F	> 64 µg/mL	Soluble	> 64 µg/mL	> 64 µg/mL	> 64 µg/mL			> 64 µg/mL		
NCCNC(=O)C(CN)(Cc1cccc2ccccc12)Cc1cccc2ccccc12	2 µg/mL (≈ 4.86 µM)	Soluble	16 µg/mL (≈ 38.9 µM)	4 µg/mL (≈ 9.72 µM)	16 µg/mL (≈ 38.9 µM)	90 µg/mL (≈ 219 µM)	6		23	9 µg/mL (≈ 21.9 µM)
N#CC(Cc1cc(Br)cc(Br)c1)(Cc1cc(Br)cc(Br)c1)C(=O)NCCN	> 64 µg/mL		> 64 µg/mL	> 64 µg/mL	> 64 µg/mL					
CN(C)[C@@H]1C(O)=C(C(N)=O)C(=O)[C@@]2(O)C(O)=C3C(=O)c4c(O)cccc4[C@@](C)(O)[C@H]3[C@H](O)[C@@H]12.Cl [OXYTETRACYCLINE HYDROCHLORIDE]	0.65 µg/mL		20 µg/mL	0.65 µg/mL	2.5 µg/mL			> 64 µg/mL		
